PubChem BioAssay AID488910 (Broad Institute, 2010)
Out of some 20,000 compounds screened, about 25 (0.1%) were called active. The sample holds actives, similar compounds and a random draw of the others, so the mix is not that of the screen.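 How the source made its calls: active means mean replicate protection from cytokine-induced ATP loss at least 50% and at least 75% of replicates each reaching 50%; inconclusive means meets only one of the two criteria, mean or replicate share; inactive means fails both the mean and replicate share criteria.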

experiment: preservation of ATP in cytokine-treated beta cells – cell-based, ATP luminescence, single point, primary screen (AID 488910); details: INS-1E cytokine-induced death, 48 h, at 10 µM, stronger effect = higher value, normalised: neutral wells 0, positive control 100
Summary of the method: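 Assay system: INS-1E rat cells / Quantity: 8000 cells per well / Medium: RPMI without phenol red, 5% FBS / Probe or stimulus: three-cytokine cocktail (IFN-γ, TNF-α, IL-1β) / Dosing: one compound concentration, pin transfer / Timing: 48 h co-treatment, 10 min post-lysis read / Technique: CellTiter-Glo luminescence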

Compound	protection from cytokine-induced ATP loss
O=C(N/N=C/c1c[nH]c2ccccc12)c1ccccc1O	-18.7% (inactive)
C[C@H]1CN([C@@H](C)CO)C(=O)c2cc(NC(=O)C3CCCCC3)ccc2O[C@H]1CN(C)S(=O)(=O)c1cn(C)cn1	2.64% (inactive)
C[C@H]1CN([C@@H](C)CO)C(=O)c2cc(NS(=O)(=O)c3ccc(Cl)cc3)ccc2O[C@H]1CN(C)Cc1ccc(Oc2ccccc2)cc1	-11.4% (inactive)
O=C(O)CCCCCCC(=O)N/N=C/c1ccncc1Br	6.66% (inactive)
COc1ccc(NC(=O)N(C)C[C@H]2Oc3ccc(NC(=O)Cc4cn(C)c5ccccc45)cc3CC(=O)N([C@@H](C)CO)C[C@H]2C)cc1	13.3% (inactive)
C[C@H](CO)N1C[C@H](C)[C@@H](CN(C)S(=O)(=O)c2ccccc2)Oc2c(NC(=O)c3ccc(-c4nccs4)cc3)cccc2C1=O	5.11% (inactive)
C[C@H]1CN([C@@H](C)CO)C(=O)c2cc(NC(=O)Cn3cnnn3)ccc2O[C@@H]1CN(C)C(=O)Nc1ccccc1	2.24% (inactive)
Cc1ccc(S(=O)(=O)Nc2ccc3c(c2)C(=O)N([C@H](C)CO)C[C@H](C)[C@H](CN(C)Cc2ccccc2)OCCCC[C@@H](C)O3)cc1	-2.3% (inactive)
Cc1noc(C)c1NC(=O)N(C)C[C@@H]1Oc2ccc(NS(=O)(=O)c3ccc(Cl)cc3)cc2C(=O)N([C@@H](C)CO)C[C@H]1C	5.78% (inactive)
C[C@H](CO)N1C[C@H](C)[C@H](CN(C)S(C)(=O)=O)Oc2ccc(NC(=O)Nc3ccc(F)cc3)cc2C1=O	2.55% (inactive)
O=C(NO)c1cccc(C(=O)N/N=C/c2c(F)c(F)c(F)c(F)c2F)c1	-2.52% (inactive)
C[C@@H]1CN([C@H](C)CO)C(=O)c2cccc(NC(=O)c3cnccn3)c2O[C@@H]1CN(C)Cc1ccncc1	3.26% (inactive)
C[C@H](CO)N1C[C@H](C)[C@@H](CN(C)Cc2ccc3c(c2)OCO3)Oc2c(cccc2N(C)C)C1=O	-11% (inactive)
Cc1ccc(S(=O)(=O)N(C)C[C@H]2Oc3ccc(NC(=O)CCCCCC(=O)Nc4ccccc4N)cc3C(=O)N([C@H](C)CO)C[C@H]2C)cc1	-6.48% (inactive)
Cc1ccc(S(=O)(=O)N(C)C[C@@H]2Oc3ccc(N(C)C)cc3C(=O)N([C@@H](C)CO)C[C@H]2C)cc1	-1.09% (inactive)
Cc1ccc(S(=O)(=O)N(C)C[C@@H]2Oc3ccc(NC(=O)c4ccncc4)cc3CC(=O)N([C@H](C)CO)C[C@H]2C)cc1	-0.881% (inactive)
C[C@H]1CN([C@@H](C)CO)C(=O)c2cccc(NC(=O)C3CCOCC3)c2O[C@H]1CN(C)S(C)(=O)=O	10.3% (inactive)
COc1cc(/C=C/C=N/NC(=O)CCCCCC(=O)Nc2ccccc2O)ccc1O	-1.89% (inactive)
C[C@H](CO)N1C[C@H](C)[C@H](CN(C)S(C)(=O)=O)Oc2c(NC(=O)c3ccc(-c4nccs4)cc3)cccc2C1=O	-1.51% (inactive)

Compound	protection from cytokine-induced ATP loss
Cc1ccc(S(=O)(=O)Nc2ccc3c(c2)CC(=O)N([C@H](C)CO)C[C@@H](C)[C@H](CN(C)S(=O)(=O)c2c(C)noc2C)O3)cc1	3.93% (inactive)
COC(=O)CCCCCCC(=O)N/N=C/c1c(OC)cc(O)cc1OC	3.27% (inactive)
C[C@H](CO)N1C[C@H](C)[C@H](CN(C)C(=O)Nc2ccc(C(F)(F)F)cc2)Oc2ccc(NS(=O)(=O)c3cn(C)cn3)cc2CC1=O	19% (inactive)
COc1ccc(NC(=O)Nc2ccc3c(c2)CC(=O)N([C@@H](C)CO)C[C@H](C)[C@@H](CN(C)S(=O)(=O)c2cn(C)cn2)O3)cc1	14.9% (inactive)
COc1ccc(S(=O)(=O)Nc2ccc3c(c2)CC(=O)N([C@@H](C)CO)C[C@@H](C)[C@@H](CN(C)C(=O)Nc2c(C)noc2C)O3)cc1	9.17% (inactive)
C[C@H]1CN([C@@H](C)CO)C(=O)c2cccc(NC(=O)Nc3ccccc3)c2O[C@H]1CN(C)C(=O)Nc1cccc2ccccc12	6.53% (inactive)
C[C@@H]1CN([C@@H](C)CO)C(=O)c2cc(NS(C)(=O)=O)ccc2O[C@@H]1CN(C)C(=O)Nc1ccccc1	-5.38% (inactive)
CC(C)NC(=O)N(C)C[C@@H]1Oc2c(cccc2N(C)C)C(=O)N([C@@H](C)CO)C[C@H]1C	10.2% (inactive)
COC(=O)CCCCCCC(=O)N/N=C/c1ccc(O)c(OC)c1	9.74% (inactive)
Cc1ccc(S(=O)(=O)Nc2ccc3c(c2)C(=O)N([C@H](C)CO)C[C@H](C)[C@@H](CN(C)C(=O)NC(C)C)OCCCC[C@@H](C)O3)cc1	12.2% (inactive)
C[C@@H]1CN([C@H](C)CO)C(=O)c2cc(NC(=O)CCCCCC(=O)Nc3ccccc3N)ccc2O[C@@H]1CN(C)Cc1ccncc1	6.45% (inactive)
C[C@@H]1CN([C@@H](C)CO)C(=O)c2cccc(NS(=O)(=O)c3cccs3)c2O[C@@H]1CN(C)CC1CC1	-3.04% (inactive)
COC(=O)CCCCCCC(=O)N/N=C/c1cccc(Br)c1	21.3% (inactive)
C[C@@H]1CN([C@@H](C)CO)C(=O)c2cccc(NS(=O)(=O)c3ccc(Cl)cc3)c2O[C@@H]1CN(C)C(=O)Nc1ccccc1	0.662% (inactive)
Cc1ccc(S(=O)(=O)N(C)C[C@@H]2Oc3c(NS(C)(=O)=O)cccc3C(=O)N([C@@H](C)CO)C[C@H]2C)cc1	-1.18% (inactive)
C[C@H](CO)N1C[C@H](C)[C@@H](CN(C)C(=O)Nc2ccccc2)Oc2c(NC(=O)CCCCCC(=O)Nc3ccccc3N)cccc2C1=O	4.22% (inactive)
Cc1cccc(CN(C)C[C@H]2OCc3cn(nn3)CCCC(=O)N([C@@H](C)CO)C[C@H]2C)c1	-2.7% (inactive)
C[C@@H]1CN([C@H](C)CO)C(=O)c2cccc(NS(=O)(=O)c3ccc(F)cc3)c2O[C@@H]1CN(C)C(=O)Nc1ccc(C(F)(F)F)cc1	-38% (inactive)
C[C@H](CO)N1C[C@H](C)[C@H](CN(C)Cc2ccncc2)Oc2ccc(NC(=O)C3CCCCC3)cc2CC1=O	-9.96% (inactive)

Compound	protection from cytokine-induced ATP loss
CC(C)NC(=O)N(C)C[C@@H]1Oc2ccc(NC(=O)CCCCCC(=O)Nc3ccccc3N)cc2C(=O)N([C@@H](C)CO)C[C@H]1C	12.1% (inactive)
C[C@@H]1CN([C@@H](C)CO)C(=O)c2cc(NS(=O)(=O)c3cccs3)ccc2O[C@@H]1CN(C)S(=O)(=O)c1ccc(F)cc1	-0.641% (inactive)
C[C@H](CO)N1C[C@H](C)[C@H](CN(C)Cc2ccc3c(c2)OCO3)Oc2c(NC(=O)NC3CCCCC3)cccc2C1=O	-16.1% (inactive)
C[C@@H]1CCCCO[C@@H](CN(C)CC2CC2)[C@@H](C)CN([C@H](C)CO)C(=O)c2cc(NC(=O)Nc3cccc4ccccc34)ccc2O1	-7.95% (inactive)
O=C(N/N=C/c1ccc(Oc2ccccc2)cc1)c1ccccn1	4.62% (inactive)
C[C@@H]1CN([C@H](C)CO)C(=O)Cc2cc(NS(=O)(=O)c3cccs3)ccc2O[C@@H]1CN(C)Cc1ccc(C(=O)O)cc1	5.4% (inactive)
CC(C)NC(=O)Nc1ccc2c(c1)CC(=O)N([C@H](C)CO)C[C@@H](C)[C@H](CN(C)S(=O)(=O)c1ccccc1)O2	9.86% (inactive)
COc1ccc(NC(=O)N(C)C[C@@H]2Oc3c(NS(=O)(=O)c4cn(C)cn4)cccc3C(=O)N([C@H](C)CO)C[C@@H]2C)cc1	-3.57% (inactive)
O=C(NO)c1ccc(C(=O)N/N=C/c2cc(Br)cc(Br)c2O)cc1	29.8% (inactive)
C[C@@H]1CCCCO[C@H](CN(C)C(=O)c2ccccc2)[C@@H](C)CN([C@H](C)CO)C(=O)c2cc(NC(=O)Nc3cccc4ccccc34)ccc2O1	-1.39% (inactive)
CNC[C@H]1Oc2ccc(NS(=O)(=O)c3cn(C)cn3)cc2C(=O)N([C@@H](C)CO)C[C@@H]1C	-1.06% (inactive)
C[C@@H]1CN([C@H](C)CO)C(=O)Cc2cc(NS(=O)(=O)c3cn(C)cn3)ccc2O[C@@H]1CN(C)C(=O)Nc1ccccc1	10.7% (inactive)
COc1ccc(NC(=O)N(C)C[C@@H]2Oc3ccc(NC(=O)Cn4cnnn4)cc3C(=O)N([C@H](C)CO)C[C@@H]2C)cc1	6.28% (inactive)
C[C@@H]1CN([C@@H](C)CO)C(=O)c2cccc(NS(=O)(=O)c3ccc(F)cc3)c2O[C@H]1CN(C)S(=O)(=O)c1cccs1	2.23% (inactive)
C[C@H](CO)N1C[C@H](C)[C@H](CN(C)C)Oc2ccc(NC(=O)c3ccncc3)cc2CC1=O	2% (inactive)
C[C@@H]1CN([C@H](C)CO)C(=O)c2cc(NS(C)(=O)=O)ccc2O[C@@H]1CN(C)S(C)(=O)=O	6.6% (inactive)
COc1ccc(S(=O)(=O)Nc2ccc3c(c2)C(=O)N([C@H](C)CO)C[C@@H](C)[C@H](CN(C)S(=O)(=O)c2ccc(C)cc2)O3)cc1	-13.4% (inactive)
Cc1ccc(S(=O)(=O)N(C)C[C@H]2Oc3c(NS(=O)(=O)c4cccs4)cccc3C(=O)N([C@@H](C)CO)C[C@@H]2C)cc1	-3.52% (inactive)
